Results published in paper PMC3358524 (Journal of Immunology (Baltimore, Md. : 1950), 2012).
Peptide text beside a SMILES is read from it.

How the values were obtained:
HLA-A*3301 = HLA-A*3301 (Homo sapiens, UniProt P04439, A270S/D185E/E176V/E277Q/E87N/F33T/G231S/H175R/I121M/I218V/I322F/K168Q/K210R/L300P/L318F/M331R/P217A/Q86R/Q94H/R138Q/T323A/T345S/T97I/V358M/Y195H); experiment: Competitive peptide-binding assay, purified HLA-A*3301
In short: (§1)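 HLA class I purified from EBV-transformed homozygous or single-allele-transfected 721.221/C1R lysates on W6/32 beads (some HLA-A pre-depleted of B/C on B1.23.2). 0.1–1 nM radiolabeled high-affinity probe, 1 µM to 1 nM MHC, protease inhibitors, 1 µM β2m; 2 days, room temp. Complexes captured on W6/32 plates, cpm counted. Competitor at six concentrations over 100,000-fold range, ≥3 experiments; IC50 = 50% probe inhibition.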

HLA-A*6601 = HLA-A*6601 (Homo sapiens, UniProt P04439, A114D/A173T/A270S/D185E/E277Q/E87N/F33Y/G231S/I121R/I218V/K168Q/L180W/L300P/L318F/P208A/P217A/Q86R/R138Q/S129P/T187R/T323A/T345S/V358M); experiment: Competitive peptide-binding assay, purified HLA-A*6601
In short: as §1

HLA-A*6801 = HLA-A*6801 (Homo sapiens, UniProt P04439, A269V/D185E/E176V/E277Q/E87N/F33Y/G231S/I121M/I166T/I218V/L180W/L300P/L318F/N151K/P208A/P217A/Q86R/R169H/T345S); experiment: Competitive peptide-binding assay, purified HLA-A*6801
In short: as §1

HLA-A*1101 = HLA-A*1101 (Homo sapiens, UniProt P04439, A114D/D185E/E176A/F33Y/L180Q/S129P/T187R); experiment: Competitive peptide-binding assay, purified HLA-A*1101
HLA-A*0301 = HLA-A*0301 (Homo sapiens, UniProt P04439); experiment: Competitive peptide-binding assay, purified HLA-A*0301
In short: as §1

HLA-A*3001 = HLA-A*3001 (Homo sapiens, UniProt P04439, D140H/D185E/E176W/F33S/G80R/H175R/K168Q/R138E/R41S); experiment: Competitive peptide-binding assay, purified HLA-A*3001
In short: as §1

HLA-A*3101 = HLA-A*3101 (Homo sapiens, UniProt P04439, A270S/D185E/E176V/E277Q/F33T/G231S/G80R/H175R/I121M/I218V/I322F/K168Q/L300P/L318F/M331R/P217A/Q94H/R138Q/T323A/T345S/T97I/V358M); experiment: Competitive peptide-binding assay, purified HLA-A*3101
HLA-B*5101 = HLA-B*5101 (Homo sapiens, UniProt P01889, A329T/A93T/A95T/C349S/D138N/D201E/D98Y/E187L/E204Q/E69T/G107R/I218V/K202T/L105A/L119W/N104I/Q94N/R106L/R155S/R180L/S101N/S121T/S35A/S48A/V306I/V36M/Y195H/Y91F); experiment: Competitive peptide-binding assay, purified HLA-B*5101
In short: as §1

HLA-B*5401 = HLA-B*5401 (Homo sapiens, UniProt P01889, A329T/C349S/D138N/D201E/E176V/E187T/E204Q/E69G/I76V/K202T/L119W/R155S/R180L/S121T/S35A/S48A/V127L/V306I/V36M/Y140L); experiment: Competitive peptide-binding assay, purified HLA-B*5401
In short: as §1

HLA-B*0702 = HLA-B*0702 (Homo sapiens, UniProt P01889); experiment: Competitive peptide-binding assay, purified HLA-B*0702
In short: as §1

HLA-B*5301 = HLA-B*5301 (Homo sapiens, UniProt P01889, A329T/A93T/A95T/C349S/D201E/D98Y/E176V/E187L/E204Q/E69T/G107R/I218V/K202T/L105A/L119I/N104I/Q94N/R106L/R155S/R180L/S101N/S121R/S35A/S48A/T118I/V127L/V306I/V36M/Y140S/Y91F); experiment: Competitive peptide-binding assay, purified HLA-B*5301
In short: as §1

HLA-B*3501 = HLA-B*3501 (Homo sapiens, UniProt P01889, A329T/A93T/A95T/C349S/D201E/D98Y/E176V/E187L/E204Q/E69T/I218V/K202T/L119I/Q94N/R155S/R180L/S121R/S35A/S48A/T118I/V127L/V306I/V36M/Y140S/Y91F); experiment: Competitive peptide-binding assay, purified HLA-B*3501
In short: as §1

HLA-B*4201 = HLA-B*4201 (Homo sapiens, UniProt P01889, D138N/E176V/E187T/K202T/R180D); experiment: Competitive peptide-binding assay, purified HLA-B*4201
In short: as §1

HLA-B*3503 = HLA-B*3503 (Homo sapiens, UniProt P01889, A329T/A93T/A95T/C349S/D201E/D98Y/E176V/E187L/E204Q/E69T/I218V/K202T/L119I/Q94N/R155S/R180L/S121R/S35A/S48A/T118I/V127L/V306I/V36M/Y140F/Y91F); experiment: Competitive peptide-binding assay, purified HLA-B*3503
In short: as §1

[1] = tested on: T cells of recent-onset HLA-A*0201-positive patients; conditions: recent-onset HLA-A*0201-positive type 1 diabetes patients; cited from earlier work

Row | Compound | IC50 (HLA-A*3301) [µM] | IC50 (HLA-A*6601) [µM] | IC50 (HLA-A*6801) [µM] | IC50 (HLA-A*1101) [µM] | IC50 (HLA-A*0301) [µM] | IC50 (HLA-A*3001) [µM] | IC50 (HLA-A*3101) [µM] | IC50 (HLA-B*5101) [µM] | IC50 (HLA-B*5401) [µM] | IC50 (HLA-B*0702) [µM] | IC50 (HLA-B*5301) [µM] | IC50 (HLA-B*3501) [µM] | IC50 (HLA-B*4201) [µM] | IC50 (HLA-B*3503) [µM] | Patients showing T cell responses to the peptide (fraction in words) [1]
1 | CC(C)C[C@H](NC(=O)[C@H](C)NC(=O)[C@@H](N)CC(C)C)C(=O)N[C@@H](CCC(=O)O)C(=O)N[C@H](C(=O)N[C@@H](C)C(=O)N[C@@H](CCCNC(=N)N)C(=O)N[C@@H](CCC(N)=O)C(=O)N[C@@H](CCCCN)C(=O)N[C@@H](CCCNC(=N)N)C(=O)O)C(C)C [Mouse Ins1 C22-31] (H-LALEVARQKR-OH) | 9.14 | 13 | 12.6 | > 50 | 43.6 | 43 | 10.8 | – | – | – | – | – | – | – | –
2 | CC[C@H](C)[C@H](NC(=O)[C@H](C)N)C(=O)N[C@@H](CC(N)=O)C(=O)N[C@@H](CO)C(=O)N[C@@H](CCC(=O)O)C(=O)N[C@@H](CCSC)C(=O)N[C@@H](Cc1ccccc1)C(=O)N[C@@H](CC(C)C)C(=O)N[C@@H](CC(C)C)C(=O)O [Human IGRP 272–280] (H-AINSEMFLL-OH) | 12.8 | 36.7 | 14.2 | 2.82 | 1.26 | 6.78 | 1.07 | – | – | – | – | – | – | – | –
3 | CC(C)C[C@H](NC(=O)[C@H](C)NC(=O)[C@H](CC(C)C)NC(=O)[C@@H]1CCCN1)C(=O)N[C@@H](CCC(=O)O)C(=O)NCC(=O)N[C@@H](CO)C(=O)N[C@@H](CC(C)C)C(=O)N[C@@H](CCC(N)=O)C(=O)N[C@@H](CCCCN)C(=O)O [Human Ins C23-32] (H-PLALEGSLQK-OH) | > 50 | 48.5 | 41.5 | 37.1 | 20.9 | > 50 | 39.4 | – | – | – | – | – | – | – | –
4 | CC(C)C[C@H](NC(=O)[C@H](C)NC(=O)[C@H](CC(C)C)NC(=O)[C@@H](NC(=O)[C@H](CCC(N)=O)NC(=O)[C@H](CC(C)C)NC(=O)[C@H](CC(=O)O)NC(=O)CNC(=O)[C@@H]1CCCN1C(=O)[C@@H](N)CO)[C@@H](C)O)C(=O)O [Mouse Ins1 C15-24] (H-SPGDLQTLAL-OH) | – | – | – | – | – | – | – | > 50 | > 50 | 0.0044 | 11 | > 50 | 0.035 | 16.1 | –
5 | CC[C@H](C)[C@H](NC(=O)[C@H](C)N)C(=O)N[C@@H](CC(N)=O)C(=O)N[C@@H](CO)C(=O)N[C@@H](CCC(=O)O)C(=O)N[C@@H](CCSC)C(=O)N[C@@H](Cc1ccccc1)C(=O)N[C@@H](CC(C)C)C(=O)N[C@@H](CCCNC(=N)N)C(=O)O [Mouse IGRP 272–280] (H-AINSEMFLR-OH) | 1.08 | 4.55 | 0.109 | 0.209 | 0.428 | 49.8 | 0.067 | – | – | – | – | – | – | – | –
6 | IGRP 265–273: HLA-A2-binding IGRP epitope recognised in patients (VLFGLGFAI; UniProt Q9NQR9 265-273, looked up, fragment) | – | – | – | – | – | – | – | – | – | – | – | – | – | – | one quarter
7 | CC(C)C[C@H](NC(=O)[C@H](C)NC(=O)[C@H](CC(C)C)NC(=O)[C@@H]1CCCN1C(=O)[C@H](CCC(N)=O)NC(=O)[C@H](CC(C)C)NC(=O)[C@H](CO)NC(=O)CNC(=O)[C@H](C)NC(=O)CNC(=O)[C@@H]1CCCN1C(=O)CN)C(=O)O [Human Ins C15-26] (H-GPGAGSLQPLAL-OH) | – | – | – | – | – | – | – | > 50 | > 50 | 0.462 | 15.5 | > 50 | 6.07 | > 50 | –
8 | CC(C)C[C@H](NC(=O)[C@H](C)NC(=O)[C@@H](N)CC(C)C)C(=O)N[C@@H](CCC(=O)O)C(=O)NCC(=O)N[C@@H](CO)C(=O)N[C@@H](CC(C)C)C(=O)N[C@@H](CCC(N)=O)C(=O)N[C@@H](CCCCN)C(=O)N[C@@H](CCCNC(=N)N)C(=O)O [Human Ins C24-33] (H-LALEGSLQKR-OH) | 3.27 | 0.515 | 0.066 | 34.5 | 17.5 | > 50 | 38.4 | – | – | – | – | – | – | – | –
9 | CC(C)C[C@H](NC(=O)[C@H](C)NC(=O)[C@H](CC(C)C)NC(=O)[C@@H](N)[C@@H](C)O)C(=O)N[C@@H](CCC(=O)O)C(=O)N[C@H](C(=O)N[C@@H](C)C(=O)N[C@@H](CCC(N)=O)C(=O)N[C@@H](CCC(N)=O)C(=O)N[C@@H](CCCCN)C(=O)O)C(C)C [Mouse Ins2 C23-32] (H-TLALEVAQQK-OH) | > 50 | > 50 | 7.49 | 0.833 | 0.856 | > 50 | > 50 | – | – | – | – | – | – | – | –
10 | CC(C)C[C@H](NC(=O)[C@H](C)NC(=O)[C@H](CC(C)C)NC(=O)[C@@H](N)[C@@H](C)O)C(=O)N[C@@H](CCC(=O)O)C(=O)N[C@H](C(=O)N[C@@H](C)C(=O)N[C@@H](CCCNC(=N)N)C(=O)N[C@@H](CCC(N)=O)C(=O)N[C@@H](CCCCN)C(=O)O)C(C)C [Mouse Ins1 C21-30] (H-TLALEVARQK-OH) | 25.5 | > 50 | 13.4 | 3.33 | 0.605 | 23.3 | 13 | – | – | – | – | – | – | – | –
